Bioassay records from PubChem BioAssay.
In the library only some 4.1% were active in any assay of this set; here they are far more common.
Cl transport mod – KCC2 cotransporter modulators, thallium flux, primary screen, cell-based, HEK293 KCC2, FluoZin-2 fluorescence, MLSMR | Solute carrier family 12 member 5 (Homo sapiens), Q9H2X9 | KCC2 cells, thallium flux FluoZin-2 fluorescence | B-score of Tl+ flux slope (higher = more flux/activation; lower = inhibition) at 10 µM | 190,000 compounds, 2.2% hits | AID 1456, 2008;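 active = thallium flux slope and its plate-corrected score both differing from the plate sample mean at a set confidence after two filtering rounds, in either direction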;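 also: slope of fluorescence scaled to starting intensity during 10 to 20 s after thallium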
KCNQ1 inh – inhibitors of human KCNQ1 channel, primary screen, cell-based, thallium flux, high-throughput. CHO-K1 KCNQ1, FluxOR thallium flux fluorescence; hits give high values. B-score at 10 µM. 310,000 compounds, 1.3% hits;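 active = compounds whose thallium flux B-score, printed positive for inhibition, exceeds three library SD while starting fluorescence stays within three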;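 also: channel opened by potassium depolarization with thallium stimulus after 20 min compound exposure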
Target sequence (P51787 whole entry, looked up): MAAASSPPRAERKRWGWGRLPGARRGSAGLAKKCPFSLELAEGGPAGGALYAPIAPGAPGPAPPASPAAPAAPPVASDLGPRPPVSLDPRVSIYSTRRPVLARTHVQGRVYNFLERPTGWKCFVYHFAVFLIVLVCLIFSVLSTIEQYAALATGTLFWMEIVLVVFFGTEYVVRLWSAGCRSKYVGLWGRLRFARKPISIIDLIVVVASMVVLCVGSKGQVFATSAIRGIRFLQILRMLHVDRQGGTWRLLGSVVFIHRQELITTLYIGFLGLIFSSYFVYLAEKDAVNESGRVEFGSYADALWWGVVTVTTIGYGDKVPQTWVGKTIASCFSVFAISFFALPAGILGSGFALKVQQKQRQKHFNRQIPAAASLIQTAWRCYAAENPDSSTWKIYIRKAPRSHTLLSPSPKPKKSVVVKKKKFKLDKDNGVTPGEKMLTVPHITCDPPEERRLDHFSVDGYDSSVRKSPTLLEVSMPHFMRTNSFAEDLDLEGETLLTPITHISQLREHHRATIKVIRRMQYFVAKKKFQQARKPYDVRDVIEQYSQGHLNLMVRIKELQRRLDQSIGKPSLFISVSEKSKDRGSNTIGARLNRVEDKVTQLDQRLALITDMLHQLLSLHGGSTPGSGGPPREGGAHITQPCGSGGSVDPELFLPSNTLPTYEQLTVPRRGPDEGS
KCNK3 inh – human KCNK3 channel inhibitors, primary screen, CHO cells, FluxOR thallium flux, B-score | 340,000 compounds, 0.84% hits | B-score at 10 µM | FluxOR fluorescence; hits give low values | Potassium channel subfamily K member 3 (Homo sapiens), O14649;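 active = B-score under library mean minus 4 SD, starting fluorescence ratio at most library mean plus 5 SD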;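 also: more negative B-score means stronger inhibition of thallium flux through KCNK3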
KCNK9 block – KCNK9 potassium channel inhibitors, primary screen, HEK293 cells, thallium flux; FluxOR thallium flux fluorescence; hits give low values; B-score at 10 µM; 310,000 compounds, 1.2% hits;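 active = ratio B-score over 3 SD below the library mean, with starting fluorescence within 5 SD of its mean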;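 also: negative B-score means less thallium flux so channel inhibition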
hERG protect – hERG rescue from dofetilide block, primary screen, cell-based, CHO-hERG, FluxOR thallium flux, dofetilide IC70 | dofetilide IC70 present | activation (rescue from dofetilide block), less the hit threshold, % at 10 µM | 310,000 compounds, 0.51% hits | AID 1511, 2009;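 active = activation above the mean of controls blocked by dofetilide plus 5 SD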;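 also: thallium influx through hERG after potassium depolarization seen as dye fluorescence rise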
KCNQ1 pot – potentiators or activators of KCNQ1 channel, primary screen, cell-based, thallium flux, high-throughput; B-score at 10 µM; 310,000 compounds, 0.35% hits; CHO-K1 KCNQ1, thallium flux FluxOR fluorescence; hits give high values; AID 2648, 2010;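 active = fluorescence ratio B-score, a plate-corrected score, at least three library SD, with initial intensity B-score within 5 SD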
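Assay system: CHO-K1 cells stably expressing KCNQ1; Medium: assay buffer with matched DMSO; Also added: K+/Tl+ depolarizing stimulus; Dosing: single dose; Timing: dye 90 min, compound 20 min, room temperature; Measured by: kinetic FluxOR thallium fluorescence, 10-s 1-Hz baseline, 110-s post-stimulus read; Read-out: peak-minus-minimum fluorescence over initial fluorescence, negative-control normalized, B-scored.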
KCC2 sec1 – KCC2 modulators in sodium-free buffer, confirmation, cell-based, HEK293 KCC2, thallium flux, secondary assay; FluoZin2 fluorescence; hits give high values; 3,700 compounds, 15% hits; shares compounds with Cl transport mod; normalised thallium flux (F/F0 slope) at 10 µM;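 active = thallium flux slope above the same plate's solvent-only control mean plus 3 SD; inconclusive = the two replicate wells disagree; inactive = no significant difference from solvent-only control wells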
KCC2 bumet counter – thallium flux persisting under bumetanide in KCC2 cells, confirmation, counter-screen for KCC2 modulator project, cell-based, HEK293 KCC2, FluoZin2, secondary assay 3; normalized thallium flux at 10 µM; 3,700 compounds, 49% hits; AID 1714, 2009; shares compounds with Cl transport mod; HEK293-KCC2 + bumetanide/ouabain; hits give high values;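 active = thallium entry rate above the same plate's blocked-transporter control wells by more than 3 SD; inconclusive = the two repeat wells disagree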;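 also: raw slope of fluorescence over initial fluorescence between 10 and 20 s after thallium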
KCC2 sec2 – KCC2 modulators without ouabain present, confirmation, cell-based, HEK293 KCC2, thallium flux, FluoZin2, secondary assay 2 | 3,700 compounds, 23% hits | shares compounds with Cl transport mod | normalized thallium flux at 10 µM | thallium flux FluoZin2 fluorescence; actives lie on both sides; F/F0 rise rate, 10–20 s post-thallium | AID 1715, 2009;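 active = thallium flux slope more than 3 SD above or below the plate's solvent-only control mean, mostly below; inconclusive = the two repeat wells disagreed; inactive = no significant shift from solvent-only controls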;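 also: raw slope with 0.1% DMSO as baseline and bumetanide as block control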
HEK293 Tl flux – thallium flux modulation in parental HEK cells, confirmation, counter-screen for KCC2 modulator project, cell-based, counterscreen 1 | shares compounds with Cl transport mod | HEK293 parental cells, thallium flux FluoZin2, ouabain; baseline-ratio fluorescence slope, 10–20 s after thallium | thallium flux rate (normalised fluorescence) at 10 µM | 3,700 compounds, 46% hits;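 active = thallium flux rate significantly above the same plate's solvent-only control wells, beyond their mean plus 3 SD; inconclusive = the two replicate wells gave conflicting results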
KCC2 ouabain – KCC2 inhibitors and activators, ouabain retest, confirmation, HEK-KCC2 cells. shares compounds with Cl transport mod. HEK293-KCC2, thallium flux FluoZin2 fluorescence; bidirectional: low = inhibitor, high = activator. raw Tl+ flux slope (below DMSO = inhibition, above = activation) at 10 µM. 3,700 compounds, 48% hits;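 active = thallium flux slope beyond 3 SD from same-plate DMSO control mean in most replicates, usually higher, sometimes lower; inconclusive = repeat tests gave conflicting results; inactive = no significant difference from controls in most replicates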;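 also: slope of initial-normalized fluorescence between seconds 10 and 20 after thallium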
HEK counter2 – native HEK Tl+ uptake effects, second counter-screen – HEK cells, counterscreen 2, counter-screen for KCC2 modulator project, confirmation. 3,700 compounds, 33% hits. thallium flux slope at 10 µM. shares compounds with Cl transport mod. AID 1718, 2009. HEK293 parental, thallium flux FluoZin-2 fluorescence slope;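 active = thallium flux slope above the same plate's solvent-control mean plus 3 SD in both duplicate wells; inconclusive = duplicate wells that disagreed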;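 also: run without ouabain in cells lacking the KCC2 cotransporter; slope of fluorescence scaled to its starting value between 10 and 20 s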
* marks the source's active call; other numbers are inactive results; i = inactive; ? = inconclusive; . = no result given.

SMILES | Cl transport mod | KCNQ1 inh | KCNK3 inh | KCNK9 block | hERG protect | KCNQ1 pot | KCC2 sec1 | KCC2 bumet counter | KCC2 sec2 | HEK293 Tl flux | KCC2 ouabain | HEK counter2
Cc1cccc(OCc2n[nH]c(=S)o2)c1 | -4.8 | i | i | i | -10 | i | . | . | . | . | . | .
O=C(Cc1cccs1)NCc1ccccc1 | 0.22 | i | i | i | -7 | i | . | . | . | . | . | .
O=C(NNC(=O)c1sc2ccccc2c1Cl)Nc1ccc(Cl)cc1 | -0.31 | i | i | i | -10 | i | . | . | . | . | . | .
Fc1ccccc1-c1cc2ncccc2cn1 | . | . | i | . | . | . | . | . | . | . | . | .
C=CCn1cnc2scc(-c3ccc(CC)cc3)c2c1=O | -4.1* | i | i | i | -8 | i | 0.0054 | 0.004 | 0.028 | 0.0065 | 0.018 | 0.01
N#Cc1c2n(c3c(=O)n(Cc4ccc(Cl)cc4)cnc13)CCCCC2 | . | i | i | i | -5 | i | 0.0052 | 0.0044 | 0.023* | ? | 0.014* | 0.01
O=[N+]([O-])c1ccc(/C=N/NC(=S)Nc2ccccc2)o1 | 5.4* | i | i | i | -7 | i | 0.013* | 0.026* | 0.031 | 0.014* | 0.028* | 0.011*
O=C(CSc1nnc(Cc2ccccc2)o1)c1ccccc1 | -4.4* | i | i | i | -5 | i | 0.0051 | ? | 0.024* | 0.0073 | ? | 0.011
CCNC(=S)Nc1ccc2c(c1)oc1ccccc12 | . | i | i | i | -7 | i | . | . | . | . | . | .
O=C(CSCc1ccc(F)cc1)N1CCN(c2ccc(F)cc2)CC1 | -3.6* | i | i | i | -13 | i | 0.0063 | ? | 0.032 | 0.0037 | 0.017* | 0.011
CC(=O)c1cccc(NC(=O)c2cc(-c3ccncc3)nc3ccccc23)c1 | . | . | i | . | . | . | . | . | . | . | . | .
S=c1[nH]nc(-c2ccccc2)n1/N=C/c1cccs1 | . | i | i | i | 0 | i | 0.0056 | 0.04* | 0.043* | 0.025* | 0.037* | 0.027*
COc1ccc2nc(N3CCCCC3)c(/C=C3\SC(=S)NC3=O)cc2c1 | 45* | i | i | i | 7.4* | i | 0.016* | 0.058* | 0.032 | 0.075* | 0.045* | 0.017*
O=C(COc1ccc([N+](=O)[O-])cc1)NC(=O)NC1CCS(=O)(=O)C1 (configuration not stated) | . | . | i | . | . | . | . | . | . | . | . | .
CCN(Cc1ccccc1)C(=O)c1cc(COc2c(F)cccc2F)on1 | -4.7* | i | i | i | -15 | i | 0.0061 | 0.0045 | 0.031 | 0.0066 | 0.014* | ?
COc1cccc(/C=C2\SC(=S)NC2=O)c1OS(=O)(=O)c1ccc(NC(C)=O)cc1 | -5.8* | i | i | i | -9 | i | ? | 0.0059 | ? | 0.0055* | 0.014* | 0.0094
COc1ccc(/C(O)=C/C(=O)C(=O)NNC(=O)c2ccccc2)cc1 | . | i | i | i | -5 | i | . | . | . | . | . | .
CSc1ccccc1NC(=O)c1cnccn1 | 3.4* | i | i | i | -12 | i | 0.0072 | 0.0048 | 0.033 | 0.0071 | 0.02 | 0.0099
O=Nc1c(O)n(Cc2ccccc2)c2ccccc12 | -0.35 | i | i | i | -14 | i | . | . | . | . | . | .
Cc1[nH]c2ccccc2c1Cc1n[nH]c(=S)o1 | -3.4* | i | i | i | -2 | i | 0.0086 | 0.0062 | 0.022* | 0.0067 | 0.041* | 0.0096
NC(=O)CC(NC(=O)c1ccccc1)c1ccc(N2CCC(N3CCCC3)CC2)c([N+](=O)[O-])c1 (configuration not stated) | . | i | i | i | -8 | i | . | . | . | . | . | .
Cc1ccc2[nH]c(=O)c(CN(CCCN3CCOCC3)Cc3nnnn3C3CCCC3)cc2c1 | -0.62 | i | i | i | -5 | i | . | . | . | . | . | .
CCOC(=O)Cc1cc(=O)n2[nH]c(-c3ccccc3)c(-c3ccccc3)c2n1 | 6* | i | i | i | -1 | i | 0.0056 | 0.018* | 0.031 | 0.014* | ? | 0.014*
COc1ccc(OC)c(NC(=O)C(=O)NNC(=O)c2cccs2)c1 | 9.9* | i | i | i | 5.5* | i | 0.015* | 0.063* | 0.034 | 0.022* | 0.04* | 0.015*
CC(C)OC(=O)CSc1nnc(CNc2ccc(Cl)cc2)n1Cc1ccccc1 | . | i | i | i | -14 | i | . | . | . | . | . | .
CCCOc1ccc(C(=O)OCCN2CCCCC2)c(O)c1 | . | i | i | i | -10 | i | . | . | . | . | . | .
Cc1ccc(-c2ccc(/C=N/NC(N)=S)o2)cc1 | 5* | i | i | i | -3 | i | 0.0062 | 0.012* | 0.033 | 0.01* | ? | ?
